ChEMBL document CHEMBL1125466, “Synthesis and antiulcer activity of N-substituted N'-[3-[3-(piperidinomethyl)phenoxy]propyl]ureas: histamine H2-receptor antagonists with a potent mucosal protective activity” (J Med Chem, 1992)

Columns and labels:
[1] = test system: Rattus norvegicus; experiment: Gastric antisecretory activity in rat (in vivo); assay type: functional
Procedure, shortened: (§1)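 Male Donryu or Wistar rats, 170-310 g, fasted 24 h. Under urethane anesthesia the pylorus was ligated (acute fistula). Compound, suspended in 1% gum arabic, given intraduodenally after the second gastric juice collection, usually at 10 mg/kg. Acid output compared with vehicle mean. Percent inhibition given as mean ± SE, 2-5 animals per group.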

[2] = test system: Rattus norvegicus; experiment: In vivo gastric mucosal protective activity against gastric mucosal lesions induced by 0.6 N HCl in rats.; assay type: functional, Gastric mucosa; parameters: concentration or dose not given beside the values
Procedure, shortened: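 Male Donryu or Wistar rats, 150-230 g, deprived of food and water 24 h. Compound given orally (25 mg/kg) 1.5 h before 1 mL 0.6 N HCl po. Killed 1 h after HCl. Stomach fixed with 0.5% formalin, and glandular lesion lengths measured. Percent inhibition compared with vehicle, mean ± SE, 5-10 animals.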

[3] = biological target: T1, Histamine H2 receptor (Cavia porcellus, UniProt P47747); experiment: In vitro inhibitory activity against histamine H2-receptor in isolated Guinea pig right atria.; settings: read-out: pA2 (converted)
[4] = test system: Rattus norvegicus; experiment: In vivo gastric antisecretory activity in acute fistula rats; assay type: functional, Stomach; parameters: concentration or dose not given beside the values; procedure, shortened: as §1
[5] = test system: Rattus norvegicus; experiment: In Vivo gastric Mucosal protective activity against gastric mucosal lesions induced by 0.6 N HCl in rats. (200 mg/kg, po); assay type: functional, Gastric mucosa
Procedure, shortened: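 Oral dosing at 200 mg/kg, 1.5 h before 1 mL of 0.6 N HCl, in male Donryu or Wistar rats (150-230 g) deprived of food and water 24 h. Killed 1 h later. Stomach formalin-fixed and glandular lesion length scored against vehicle. Percent inhibition given as mean ± SE.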

[6] = biological target: T1, Histamine H2 receptor; experiment: Compound was evaluated in vitro inhibitory activity against histamine H2 receptor in isolated Guinea pig right atria.; settings: read-out: pA2 (converted)
[7] = test system: Rattus norvegicus; experiment: In vivo gastric antisecretory activity in acute fistula rats.; assay type: functional, Stomach; procedure, shortened: as §1

T1 sequence (P47747 whole entry): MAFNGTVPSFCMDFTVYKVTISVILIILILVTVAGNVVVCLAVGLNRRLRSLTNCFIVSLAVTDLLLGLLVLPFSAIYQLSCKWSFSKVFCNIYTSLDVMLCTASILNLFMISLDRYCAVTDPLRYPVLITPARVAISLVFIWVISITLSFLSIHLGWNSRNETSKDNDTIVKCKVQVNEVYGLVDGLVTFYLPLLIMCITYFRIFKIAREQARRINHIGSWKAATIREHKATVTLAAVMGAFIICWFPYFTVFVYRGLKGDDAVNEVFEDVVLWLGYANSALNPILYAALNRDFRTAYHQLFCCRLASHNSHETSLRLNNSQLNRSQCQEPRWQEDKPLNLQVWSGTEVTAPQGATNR

Molecule | Kb [3] [nM] | Kb [6] [nM] | AS activity class [1] | Inhibition [2] [%] | Inhibition [4] [%] | Inhibition [5] [%] | Inhibition [7] [%] | inhibition ([5]; Gastric mucosa) [%]
O=C(NCCCOc1cccc(CN2CCCCC2)c1)NCc1ccccc1 | 347 | – | 2 | 61 | 54.2 | – | – | –
COc1ccc(NC(=O)NCCCOc2cccc(CN3CCCCC3)c2)c(OC)c1 | 2240 | – | 1 | 55.7 | 13.1 | – | – | –
O=C(NCCCOc1cccc(CN2CCCCC2)c1)Nc1ccc2c(c1)OCO2 | 288 | – | 2 | 47.1 | 48.9 | – | – | –
NC(N)=Nc1nc(CSCC/C(N)=N/S(N)(=O)=O)cs1 [FAMOTIDINE] | 100 | – | – | – | – | 7.9 | – | –
CNC(=C[N+](=O)[O-])NCCSCc1ccc(CN(C)C)o1 [RANITIDINE] | – | 64.6 | – | – | – | -16.8 | – | –
O=C(NCCCOc1cccc(CN2CCCCC2)c1)Nc1ccc(C(F)(F)F)cc1 | 1700 | – | 1 | 51 | 3.8 | – | – | –
O=C(NCCCOc1cccc(CN2CCCCC2)c1)Nc1ccc([N+](=O)[O-])cc1 | – | 178 | 1 | 23.4 | – | – | 9 | –
O=C(NCCCOc1cccc(CN2CCCCC2)c1)Nc1cccc([N+](=O)[O-])c1 | 269 | – | 1 | 40.9 | -23.9 | – | – | –
CCOc1ccc(NC(=O)NCCCOc2cccc(CN3CCCCC3)c2)cc1 | 490 | – | 2 | 32.7 | 54.1 | – | – | –
CN/C(=N\CCSCc1nc[nH]c1C)NC#N [CIMETIDINE] | – | – | – | – | – | -42.2 | – | –
O=C(NCCCOc1cccc(CN2CCCCC2)c1)Nc1cccc(C(F)(F)F)c1 | 813 | – | 1 | -4.9 | 7.8 | – | – | –
COc1ccc(N/C(S)=N/CCCOc2cccc(CN3CCCCC3)c2)cc1 | 4370 | – | – | 51.6 | -5.5 | – | – | –
TEPRENONE | – | – | – | – | – | – | – | 42.7

Now from value to molecule, other results behind:

Kb [3] [nM] | Kb [6] [nM] | Molecule | AS activity class [1] | Inhibition [2] [%] | Inhibition [4] [%] | Inhibition [5] [%] | Inhibition [7] [%] | inhibition ([5]; Gastric mucosa) [%]
155 | – | CNC(=O)NCCCOc1cccc(CN2CCCCC2)c1 | 3 | 64.7 | 93.3 | – | – | –
81.3 | – | CCCCNC(=O)NCCCOc1cccc(CN2CCCCC2)c1 | 3 | 67.5 | 83 | – | – | –
43.7 | – | O=C(NCCCOc1cccc(CN2CCCCC2)c1)NC1CCCCC1 | 3 | 39.3 | 77.9 | – | – | –
2090 | – | CC(C)(C)NC(=O)NCCCOc1cccc(CN2CCCCC2)c1 | 1 | 28.5 | -56 | – | – | –
47.9 | – | O=C(NCCCOc1cccc(CN2CCCCC2)c1)NC1CC1 | 3 | 49.4 | 87.5 | – | – | –
43.7 | – | CC(C)NC(=O)NCCCOc1cccc(CN2CCCCC2)c1 | 3 | 72.9 | 71.3 | – | – | –
40.7 | – | CCNC(=O)NCCCOc1cccc(CN2CCCCC2)c1 [DALCOTIDINE] | 3 | 77.9 | 71.8 | – | – | –
126 | – | O=C(NCCCOc1cccc(CN2CCCCC2)c1)Nc1ccccc1 | 1 | 44.3 | 12.6 | – | – | –
631 | – | COc1ccc(NC(=O)NCCCOc2cccc(CN3CCCCC3)c2)cc1 | 3 | 40.9 | 73.5 | – | – | –
95.5 | – | CCC(C)NC(=O)NCCCOc1cccc(CN2CCCCC2)c1 (stereo unspecified) | 2 | 17.7 | 55.1 | – | – | –
631 | – | O=C(NCCCOc1cccc(CN2CCCCC2)c1)Nc1ccc(Cl)cc1 | 1 | 33.9 | 28.2 | – | – | –
85.1 | – | O=C(NCCF)NCCCOc1cccc(CN2CCCCC2)c1 | 3 | 36 | 98.7 | – | – | –
200 | – | COc1cccc(NC(=O)NCCCOc2cccc(CN3CCCCC3)c2)c1 | 2 | 48.2 | 53.2 | – | – | –
170 | – | CC(C)CNC(=O)NCCCOc1cccc(CN2CCCCC2)c1 | 2 | 43.3 | 40.3 | – | – | –
– | 155 | Nc1cccc(NC(=O)NCCCOc2cccc(CN3CCCCC3)c2)c1 | 3 | 47.2 | – | – | 95 | –
631 | – | Cc1ccc(NC(=O)NCCCOc2cccc(CN3CCCCC3)c2)cc1 | 1 | 40.1 | -45.5 | – | – | –
97.7 | – | CCCNC(=O)NCCCOc1cccc(CN2CCCCC2)c1 | 3 | 73.5 | 96.6 | – | – | –
316 | – | O=C(NCCCOc1cccc(CN2CCCCC2)c1)Nc1cccc(Cl)c1 | 1 | 43.3 | -44.9 | – | – | –
158 | – | COc1ccc(OC)c(NC(=O)NCCCOc2cccc(CN3CCCCC3)c2)c1 | 1 | 34.7 | -30.8 | – | – | –
776 | – | COc1ccccc1NC(=O)NCCCOc1cccc(CN2CCCCC2)c1 | 1 | 31.7 | -57.4 | – | – | –
